What was measured:
[1] = target: Voltage-dependent N-type calcium channel subunit alpha-1B (Homo sapiens, UniProt Q00975); test: Inhibition of Cav2.2-mediated calcium influx in HEK cells by FLIPR assay; type: cell-based, HEK293
Outline: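 Cav2.2 calcium-influx FLIPR assay; compounds screened for percent inhibition at single concentration, active ones titrated for IC50; values averaged over n ≥ 3.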

[2] = target: T1, Nuclear receptor subfamily 1 group I member 2 (Homo sapiens, UniProt O75469); test: Activation of PXR (unknown origin)
T1 sequence (O75469 whole entry): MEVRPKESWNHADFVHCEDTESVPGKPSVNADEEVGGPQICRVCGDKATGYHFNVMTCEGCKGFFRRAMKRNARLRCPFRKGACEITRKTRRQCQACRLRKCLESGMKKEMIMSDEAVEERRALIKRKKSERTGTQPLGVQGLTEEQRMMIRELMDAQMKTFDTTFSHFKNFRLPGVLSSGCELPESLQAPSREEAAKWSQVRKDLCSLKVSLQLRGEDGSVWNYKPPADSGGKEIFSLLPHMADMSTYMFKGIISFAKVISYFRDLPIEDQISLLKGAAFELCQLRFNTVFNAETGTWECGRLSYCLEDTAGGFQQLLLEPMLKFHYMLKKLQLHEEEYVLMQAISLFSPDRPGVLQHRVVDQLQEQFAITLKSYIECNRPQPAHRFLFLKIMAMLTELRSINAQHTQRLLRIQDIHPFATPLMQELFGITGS

[3] = target: hERG (KCNH2) (Homo sapiens, UniProt Q12809); test: Displacement of [35S]MK-499 from human ERG at 10 uM relative to control; conditions: probe [35S]MK-499
Outline: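 hERG binding assessed by displacement of [35S]MK-499; percent inhibition at 10 μM test compound.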

[4] = target: CYP3A4 (Homo sapiens, UniProt P08684); test: Inhibition of CYP3A4 (unknown origin) at 10 uM relative to control; type: ADME
[5] = system: Liver microsome; test: Drug metabolism in rat liver microsomes assessed as 3-(trifluoromethyl)-benzenesulfonamide level after 1 hr in presence of NADPH; type: ADME
[6] = system: Rattus norvegicus; test: Antinociceptive activity in rat inflammatory pain model assessed as reversal of CFA-induced mechanical allodynia at 10 mg/kg, po after 1 hr; type: functional
Outline: (§1)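 Rats given intraplantar complete Freund's adjuvant in the hind paws to induce inflammatory pain; mechanical allodynia assessed 1 and 3 h after a single oral dose. Percent reversal per rat calculated as (postdose − predose)/(preinjury − predose), averaged over n = 6 rats.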

[7] = system: Liver microsome; test: Drug metabolism in human liver microsomes assessed as 3-(trifluoromethyl)-benzenesulfonamide level after 1 hr in presence of NADPH; type: ADME
[8] = system: Rattus norvegicus; test: Antinociceptive activity in rat inflammatory pain model assessed as reversal of CFA-induced mechanical allodynia at 10 mg/kg, po after 3 hrs; type: functional; outline: as §1
[9] = Metabolic stability in human liver microsomes assessed as compound remaining at 10 uM after 1 hr in presence of NADPH; type: ADME; conditions: read-out: Stability
Outline: (§2)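 Liver microsomes (rat or human) incubated with compound and NADPH for 1 h; percent of parent remaining. Table footnote gives 10 μM compound, 1 mM NADPH, 1 mg/mL protein; text gives 1 μM substrate, 1 mg/mL protein.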

[10] = Metabolic stability in rat liver microsomes assessed as compound remaining at 10 uM after 1 hr in presence of NADPH; type: ADME; conditions: read-out: Stability; outline: as §2
[11] = Half life in rat at 3 mg/kg, po and 1 mg/kg, iv; type: ADME, organism-based; conditions: in vivo
Outline: (§3)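 Rats dosed 3 mg/kg orally and 1 mg/kg intravenously; PK parameters derived from whole-blood concentrations. Normalized oral AUC given in μM·h·kg/mg, clearance in mL/min/kg, plus half-life and oral bioavailability.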

[12] = target: MDR1 (ABCB1) (Homo sapiens, UniProt P08183); test: Activity at human MDR1 expressed in MDCK2 cells assessed as apparent permeability by LC/MS/MS analysis; type: ADME, cell-based, MDCK-II; conditions: MDCK-MDR1
[13] = Clearance in rat at 3 mg/kg, po and 1 mg/kg, iv; type: ADME, organism-based; conditions: in vivo; outline: as §3
[14] = system: Rattus norvegicus; test: Normalized AUC in rat whole blood at 3 mg/kg, po; type: ADME, organism-based; set-up: dose 3 mg/kg, route oral; conditions: in vivo; outline: as §3
[15] = Oral bioavailability in rat at 3 mg/kg; type: ADME, organism-based; conditions: in vivo; outline: as §3
[16] = Fraction unbound in 100% rat plasma; type: ADME, cell-free
Outline: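 Unbound fraction measured in 100% rat plasma.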

Chain of Voltage-dependent N-type calcium channel subunit alpha-1B (Q00975 whole entry): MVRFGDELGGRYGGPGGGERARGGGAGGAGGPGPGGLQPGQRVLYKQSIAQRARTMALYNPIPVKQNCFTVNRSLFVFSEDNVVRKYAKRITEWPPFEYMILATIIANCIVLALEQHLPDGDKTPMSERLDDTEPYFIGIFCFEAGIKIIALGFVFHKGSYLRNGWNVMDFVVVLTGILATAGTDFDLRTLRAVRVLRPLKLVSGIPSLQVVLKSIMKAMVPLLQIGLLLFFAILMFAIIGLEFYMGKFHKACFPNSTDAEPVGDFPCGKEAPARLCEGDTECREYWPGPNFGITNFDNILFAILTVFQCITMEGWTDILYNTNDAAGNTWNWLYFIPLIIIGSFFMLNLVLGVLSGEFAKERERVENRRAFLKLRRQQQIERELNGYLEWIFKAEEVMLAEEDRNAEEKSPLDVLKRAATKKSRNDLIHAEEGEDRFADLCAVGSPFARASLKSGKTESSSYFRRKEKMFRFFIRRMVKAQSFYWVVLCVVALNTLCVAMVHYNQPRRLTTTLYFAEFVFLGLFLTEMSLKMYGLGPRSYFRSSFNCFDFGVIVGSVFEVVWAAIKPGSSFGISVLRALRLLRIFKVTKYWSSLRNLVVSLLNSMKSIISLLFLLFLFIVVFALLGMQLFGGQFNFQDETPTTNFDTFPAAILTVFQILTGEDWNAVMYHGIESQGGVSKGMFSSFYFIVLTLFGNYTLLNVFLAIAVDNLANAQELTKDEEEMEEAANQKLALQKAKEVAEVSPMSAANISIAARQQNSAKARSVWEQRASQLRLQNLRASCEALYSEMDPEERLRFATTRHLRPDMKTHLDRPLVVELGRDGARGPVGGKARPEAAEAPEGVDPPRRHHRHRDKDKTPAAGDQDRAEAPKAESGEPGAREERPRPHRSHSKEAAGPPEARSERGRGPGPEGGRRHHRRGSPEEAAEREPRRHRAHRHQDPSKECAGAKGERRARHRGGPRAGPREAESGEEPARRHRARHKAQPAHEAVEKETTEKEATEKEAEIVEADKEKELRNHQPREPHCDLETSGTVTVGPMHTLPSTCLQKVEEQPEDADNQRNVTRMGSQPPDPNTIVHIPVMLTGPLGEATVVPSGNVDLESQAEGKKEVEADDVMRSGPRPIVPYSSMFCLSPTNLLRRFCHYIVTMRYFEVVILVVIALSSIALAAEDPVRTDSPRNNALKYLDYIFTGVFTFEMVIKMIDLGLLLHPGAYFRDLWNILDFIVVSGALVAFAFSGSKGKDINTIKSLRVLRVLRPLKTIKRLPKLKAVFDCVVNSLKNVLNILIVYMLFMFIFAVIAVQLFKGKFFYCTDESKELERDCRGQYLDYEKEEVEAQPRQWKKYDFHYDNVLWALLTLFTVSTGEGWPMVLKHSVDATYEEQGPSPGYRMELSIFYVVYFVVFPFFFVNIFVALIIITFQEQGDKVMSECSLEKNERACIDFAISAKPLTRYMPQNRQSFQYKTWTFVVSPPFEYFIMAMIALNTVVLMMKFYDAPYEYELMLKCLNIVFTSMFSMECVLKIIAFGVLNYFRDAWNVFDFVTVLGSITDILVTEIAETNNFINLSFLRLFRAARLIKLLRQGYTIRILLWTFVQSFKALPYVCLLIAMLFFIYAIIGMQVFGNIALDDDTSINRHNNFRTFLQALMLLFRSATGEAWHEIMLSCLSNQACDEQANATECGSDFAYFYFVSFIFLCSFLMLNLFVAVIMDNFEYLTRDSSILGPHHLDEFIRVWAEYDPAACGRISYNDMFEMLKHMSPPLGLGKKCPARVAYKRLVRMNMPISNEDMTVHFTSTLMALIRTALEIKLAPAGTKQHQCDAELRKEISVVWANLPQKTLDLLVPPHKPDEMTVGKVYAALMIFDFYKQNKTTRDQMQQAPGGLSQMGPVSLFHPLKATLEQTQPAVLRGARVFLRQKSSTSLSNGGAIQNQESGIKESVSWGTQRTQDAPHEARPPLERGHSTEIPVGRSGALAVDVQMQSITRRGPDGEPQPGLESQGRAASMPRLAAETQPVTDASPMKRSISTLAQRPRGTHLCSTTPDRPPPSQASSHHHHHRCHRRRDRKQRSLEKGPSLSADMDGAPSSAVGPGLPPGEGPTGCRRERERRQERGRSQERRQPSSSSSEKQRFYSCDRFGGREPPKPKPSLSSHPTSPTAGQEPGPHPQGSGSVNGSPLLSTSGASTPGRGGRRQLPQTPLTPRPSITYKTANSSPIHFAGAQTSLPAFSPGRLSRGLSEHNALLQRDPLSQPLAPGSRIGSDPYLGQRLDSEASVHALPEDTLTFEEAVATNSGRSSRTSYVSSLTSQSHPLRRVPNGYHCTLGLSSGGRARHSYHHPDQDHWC
Chain of CYP3A4 (P08684 whole entry): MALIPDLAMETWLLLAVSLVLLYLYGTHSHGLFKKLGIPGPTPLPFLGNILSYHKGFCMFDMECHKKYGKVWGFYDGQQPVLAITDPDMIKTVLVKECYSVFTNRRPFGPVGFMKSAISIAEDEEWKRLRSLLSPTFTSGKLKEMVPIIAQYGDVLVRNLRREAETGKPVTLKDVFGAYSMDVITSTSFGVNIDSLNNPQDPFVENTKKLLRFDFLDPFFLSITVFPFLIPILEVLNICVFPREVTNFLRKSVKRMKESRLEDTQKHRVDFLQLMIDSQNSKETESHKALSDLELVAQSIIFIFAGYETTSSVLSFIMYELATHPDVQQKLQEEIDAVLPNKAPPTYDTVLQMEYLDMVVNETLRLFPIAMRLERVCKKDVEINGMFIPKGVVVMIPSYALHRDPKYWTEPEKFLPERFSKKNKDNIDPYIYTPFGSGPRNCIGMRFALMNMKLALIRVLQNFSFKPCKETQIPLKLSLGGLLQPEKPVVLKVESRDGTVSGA
Chain of hERG (KCNH2) (Q12809 whole entry): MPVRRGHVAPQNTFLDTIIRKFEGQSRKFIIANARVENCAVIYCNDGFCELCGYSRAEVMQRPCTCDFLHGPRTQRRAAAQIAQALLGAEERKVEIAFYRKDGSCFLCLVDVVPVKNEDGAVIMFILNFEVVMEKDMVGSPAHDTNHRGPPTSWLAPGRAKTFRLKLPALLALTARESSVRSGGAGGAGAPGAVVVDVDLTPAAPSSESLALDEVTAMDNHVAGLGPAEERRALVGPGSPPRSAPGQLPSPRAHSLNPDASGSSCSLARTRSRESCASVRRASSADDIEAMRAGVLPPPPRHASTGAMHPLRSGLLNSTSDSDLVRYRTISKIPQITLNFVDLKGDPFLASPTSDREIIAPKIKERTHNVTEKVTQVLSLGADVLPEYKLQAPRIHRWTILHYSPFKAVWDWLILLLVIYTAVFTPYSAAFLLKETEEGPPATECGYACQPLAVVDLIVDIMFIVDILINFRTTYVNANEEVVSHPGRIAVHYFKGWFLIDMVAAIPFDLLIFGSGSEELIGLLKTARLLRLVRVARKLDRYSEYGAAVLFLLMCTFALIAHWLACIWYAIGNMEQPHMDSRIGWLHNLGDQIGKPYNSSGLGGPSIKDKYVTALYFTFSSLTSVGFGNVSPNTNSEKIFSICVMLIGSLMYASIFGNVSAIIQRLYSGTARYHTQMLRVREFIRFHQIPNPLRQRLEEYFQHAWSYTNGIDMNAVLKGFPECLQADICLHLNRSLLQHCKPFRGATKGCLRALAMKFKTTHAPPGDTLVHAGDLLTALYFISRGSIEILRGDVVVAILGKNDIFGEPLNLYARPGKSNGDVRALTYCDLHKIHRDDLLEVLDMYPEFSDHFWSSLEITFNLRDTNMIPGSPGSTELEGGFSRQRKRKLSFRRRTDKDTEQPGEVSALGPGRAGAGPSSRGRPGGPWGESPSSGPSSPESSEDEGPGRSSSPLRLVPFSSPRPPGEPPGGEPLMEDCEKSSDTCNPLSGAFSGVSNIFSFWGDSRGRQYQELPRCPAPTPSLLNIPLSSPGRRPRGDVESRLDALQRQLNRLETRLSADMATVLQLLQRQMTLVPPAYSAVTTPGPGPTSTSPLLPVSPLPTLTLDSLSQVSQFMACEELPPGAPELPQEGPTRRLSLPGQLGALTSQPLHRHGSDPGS

Structure (SMILES) | IC50 [1] | EC50 [2] | inhibition at 10 µM [3] | inhibition at 10 µM [4] | also measured
C[C@H]1[C@H](N(C2CC2)S(=O)(=O)c2cccc(C(F)(F)F)c2)CN1C(=O)c1cc(F)ccc1S(C)(=O)=O (racemic) | 430 nM | – | – | – | –
CS(=O)(=O)c1ccc(C(=O)N2CCC(N(C3CC3)S(=O)(=O)c3cccc(C(F)(F)F)c3)CC2)c(F)c1 | 350 nM | 6800 nM | 78% | – | –
CS(=O)(=O)c1ccc(F)cc1C(=O)N1CCC2(CCN(S(=O)(=O)c3cccc(C(F)(F)F)c3)CC2)C1 | 190 nM | – | – | – | –
CS(=O)(=O)c1ccc(C(=O)N2CCC(N(C3CC3)S(=O)(=O)c3cccc(C(F)(F)F)c3)CC2)c(OC(F)(F)F)c1 | 48 nM | 1700 nM | 63% | 16% | –
CS(=O)(=O)c1ccc(F)cc1C(=O)N1CCC(N(C2CC2)S(=O)(=O)c2cccc(C(F)(F)F)c2)CC1 | – | – | – | 75% | Drug metabolism [5]: 0.01 µM; Efficacy [6]: 43%; Drug metabolism [7]: 0.03 µM; Efficacy [8]: 38%
NC(=O)c1ccc(C(=O)N2CCC(N(C3CC3)S(=O)(=O)c3cccc(C(F)(F)F)c3)CC2)c(OC(F)(F)F)c1 | 390 nM | > 10000 nM | 41% | 60% | –
CC(C)(C1CCN(C(=O)c2ccc(S(C)(=O)=O)cc2OC(F)(F)F)CC1)S(=O)(=O)c1cccc(C(F)(F)F)c1 | 92 nM | > 30000 nM | – | – | remaining at 1 h, 10 µM [9]: 62%; remaining at 1 h, 10 µM [10]: 73%; half-life [11]: 2.3 h; Papp [12]: 35 ×10⁻⁶ cm/s; clearance [13]: 27 mL/min/kg; AUC/dose [14]: 0.97 µM·kg·h/mg; Efficacy [6]: 21%; Efficacy [8]: 30%; bioavailability [15]: 95%; fraction unbound [16]: 0.013
CS(=O)(=O)c1ccc(C(=O)N2CCC3(CCN(S(=O)(=O)c4cccc(C(F)(F)F)c4)CC3)C2)c(C(F)(F)F)c1 | 310 nM | – | – | – | remaining at 1 h, 10 µM [9]: 4.2%; remaining at 1 h, 10 µM [10]: 3.8%; Drug metabolism [5]: 0.18 µM; Drug metabolism [7]: 5.13 µM
CS(=O)(=O)c1cc(C(F)(F)F)ccc1C(=O)N1CCC(N(C2CC2)S(=O)(=O)c2cccc(C(F)(F)F)c2)CC1 | 27 nM | 4300 nM | 43% | 78% | –
CC(C1CCN(C(=O)c2ccc(S(C)(=O)=O)cc2OC(F)(F)F)CC1)S(=O)(=O)c1cccc(C(F)(F)F)c1 (stereo in doubt; 30 en-1) | 88 nM | – | – | – | –
CC1(N(C2CC2)S(=O)(=O)c2cccc(C(F)(F)F)c2)CCN(C(=O)c2cc(F)ccc2S(C)(=O)=O)CC1 | 710 nM | – | – | – | Drug metabolism [5]: 0.06 µM; Drug metabolism [7]: 0.04 µM
CS(=O)(=O)c1ccc(F)cc1C(=O)N1CCC(N(C2CC2)S(=O)(=O)c2cccc(C(F)(F)F)c2)C1 (racemic) | 370 nM | – | – | – | –
CS(=O)(=O)c1ccc(Cl)c(C(=O)N2CCC(N(C3CC3)S(=O)(=O)c3cccc(C(F)(F)F)c3)CC2)c1 | 340 nM | 2700 nM | 49% | 69% | –
NC(=O)c1ccc(C(=O)N2CCC(N(C3CC3)S(=O)(=O)c3cccc(C(F)(F)F)c3)CC2)c(C(F)(F)F)c1 | 760 nM | 1900 nM | 32% | 61% | –
CCN(C1CCN(C(=O)c2ccccc2OC(F)(F)F)CC1)S(=O)(=O)c1cccc(C(F)(F)F)c1 | 470 nM | – | – | – | remaining at 1 h, 10 µM [9]: 30%; remaining at 1 h, 10 µM [10]: 3.4%; Drug metabolism [5]: 0.08 µM; Drug metabolism [7]: 1.16 µM

From ChEMBL document CHEMBL3091454, “Improved Cav2.2 Channel Inhibitors through a gem-Dimethylsulfone Bioisostere Replacement of a Labile Sulfonamide” (ACS Med Chem Lett, 2013)
